Our source for the IC50 values is ChEMBL document CHEMBL1154032, “Substituted pyrimidines as cannabinoid CB1 receptor ligands” (Bioorg Med Chem Lett, 2009).

Experiment [1] has as its target Cannabinoid receptor 1 (Rattus norvegicus, UniProt P20272). The experiment is described as follows: Displacement of [3H]CP-55940 from cannabinoid CB1 receptor in Sprague-Dawley rat cerebellar membrane by liquid scintillation spectrometry. Set-up: species or system Cerebellum. A digest of the protocol: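 About 10 µg membrane incubated with 3 nM [3H]CP55,940, graded ligand concentrations, TME with 0.5% fatty-acid-free BSA, 1 h at 30 °C. PEI-soaked GF/B filtration, five ice-cold washes. IC50 by nonlinear regression, triplicate.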
(In general: Displacement assays read how much labelled ligand stays bound in the presence of the test substance.)

Experiment [2] concerns the target Cannabinoid receptor 2 (Homo sapiens, UniProt P34972). The experiment is described as follows: Displacement of [3H]WIN-55212-2 from human recombinant CB2 receptor expressed in CHOK1 cells by liquid scintillation spectrometry. Format: cell-based, CHO-K1. A digest of the protocol: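 Membranes from CHO K-1 cells transfected with human CB2, prepared as for brain tissue (TME buffer pH 7.4, 48,000g spin). About 10 µg membrane incubated with 3 nM [3H]WIN55,212-2 and graded ligand concentrations in TME with 0.5% fatty-acid-free BSA, 1 h at 30 °C. Filtered over PEI-soaked GF/B, washed five times ice-cold. IC50 from nonlinear regression, triplicate.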

The IC50 is the concentration that gives 50% inhibition.

Chain of Cannabinoid receptor 1 (P20272 whole entry): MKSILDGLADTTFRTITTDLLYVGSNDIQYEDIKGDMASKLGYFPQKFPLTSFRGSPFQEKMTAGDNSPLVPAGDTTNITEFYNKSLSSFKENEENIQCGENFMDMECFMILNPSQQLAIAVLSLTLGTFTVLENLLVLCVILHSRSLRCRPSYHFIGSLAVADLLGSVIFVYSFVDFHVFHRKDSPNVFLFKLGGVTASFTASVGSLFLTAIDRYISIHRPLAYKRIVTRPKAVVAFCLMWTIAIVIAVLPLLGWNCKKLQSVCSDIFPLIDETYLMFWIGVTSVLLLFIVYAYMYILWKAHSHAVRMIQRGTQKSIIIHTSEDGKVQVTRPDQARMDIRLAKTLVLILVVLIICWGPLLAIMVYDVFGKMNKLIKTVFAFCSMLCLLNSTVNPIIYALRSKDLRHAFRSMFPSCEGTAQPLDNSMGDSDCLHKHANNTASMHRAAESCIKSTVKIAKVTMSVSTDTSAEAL
Chain of Cannabinoid receptor 2 (P34972 whole entry): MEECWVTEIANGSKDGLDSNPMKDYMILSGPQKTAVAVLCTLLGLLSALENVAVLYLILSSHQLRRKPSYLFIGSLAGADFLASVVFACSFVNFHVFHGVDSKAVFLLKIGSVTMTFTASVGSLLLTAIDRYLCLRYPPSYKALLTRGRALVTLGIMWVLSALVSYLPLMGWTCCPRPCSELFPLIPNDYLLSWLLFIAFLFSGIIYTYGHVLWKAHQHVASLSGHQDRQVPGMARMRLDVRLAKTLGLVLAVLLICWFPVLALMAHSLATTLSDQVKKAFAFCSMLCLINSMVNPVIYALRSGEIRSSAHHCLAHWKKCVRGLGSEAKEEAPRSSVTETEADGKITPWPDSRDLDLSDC

As to `C[C@H](Nc1cc(NC2CCCC2)ncn1)[C@@H](Cc1ccc(Cl)cc1)c1cccc(Br)c1`, the IC50 in experiment [1] is 24.7 nM.

For `Cc1nc(NC2CCCCCC2)cc(N[C@@H](C)[C@@H](Cc2ccc(Cl)cc2)c2cccc(Br)c2)n1`, the IC50 in experiment [1] was determined as 66.5 nM.

Regarding `C[C@H](Nc1cc(NC2CCCCCC2)nc(C(F)(F)F)n1)[C@@H](Cc1ccc(Cl)cc1)c1cccc(Br)c1`, the IC50 in experiment [1] was 38.9 nM.

Consider `C[C@H](Nc1cc(Nc2ccc(F)cc2)ncn1)[C@@H](Cc1ccc(Cl)cc1)c1cccc(Br)c1`, for which, in experiment [1], the IC50 turned out to be 97.8 nM.

For the compound `C[C@H](Nc1cc(N2CCCCC2)ncn1)[C@@H](Cc1ccc(Cl)cc1)c1cccc(Br)c1`, in experiment [1], the IC50 worked out at 21 nM.

As for `C[C@H](Nc1cc(C2CCCCC2)ncn1)[C@@H](Cc1ccc(Cl)cc1)c1cccc(Br)c1`, the IC50 in experiment [1] was determined as 63.1 nM.

For the compound `C[C@H](Nc1cc(C2CCCC2)ncn1)[C@@H](Cc1ccc(Cl)cc1)c1cccc(Br)c1`, in experiment [1], the IC50 came out at 39.8 nM.

As to `CCCCCOc1cc(N[C@@H](C)[C@@H](Cc2ccc(Cl)cc2)c2cccc(Br)c2)ncn1`, the IC50 in experiment [1] is 203 nM.

In the case of `CCCCCNc1cc(N[C@@H](C)[C@@H](Cc2ccc(Cl)cc2)c2cccc(Br)c2)ncn1`, the IC50 in experiment [1] came to 195 nM.

Take `CCCCC(CC)CNc1cc(N[C@@H](C)[C@@H](Cc2ccc(Cl)cc2)c2cccc(Br)c2)ncn1` (some centres not stated): the IC50 in experiment [1] came to 103 nM.

Compound `Cc1nc(NC2CCCC2)cc(N[C@@H](C)[C@@H](Cc2ccc(Cl)cc2)c2cccc(Br)c2)n1` showed an IC50 in experiment [1] of 98.6 nM.

`CC(C)CNc1cc(N[C@@H](C)[C@@H](Cc2ccc(Cl)cc2)c2cccc(Br)c2)ncn1`: the IC50 in experiment [1] came to 155 nM.

In experiment [1], `C[C@H](Nc1cc(NCC2CCCO2)ncn1)[C@@H](Cc1ccc(Cl)cc1)c1cccc(Br)c1` (some centres not stated) showed an IC50 of 115 nM.

The compound `CCCCNc1cc(N[C@@H](C)[C@@H](Cc2ccc(Cl)cc2)c2cccc(Br)c2)nc(C(F)(F)F)n1` yielded an IC50 in experiment [1] of 43.5 nM.

As for `C[C@H](Nc1cc(NC2CCCCC2)ncn1)[C@@H](Cc1ccc(Cl)cc1)c1cccc(Br)c1`, in experiment [1], the IC50 worked out at 27.6 nM.

In turn, `C[C@H](Nc1cc(NC2CCCCCC2)ncn1)[C@@H](Cc1ccc(Cl)cc1)c1cccc(Br)c1` gave an IC50 in experiment [1] of 45.3 nM.

`C[C@H](Nc1cc(NCC2CCCCC2)ncn1)[C@@H](Cc1ccc(Cl)cc1)c1cccc(Br)c1` registered an IC50 in experiment [1] of 70.5 nM.

The compound `CCN(C)c1cc(N[C@@H](C)[C@@H](Cc2ccc(Cl)cc2)c2cccc(Br)c2)ncn1` returned an IC50 in experiment [1] of 106 nM.

In experiment [1], `C[C@H](Nc1cc(Nc2ccccc2)ncn1)[C@@H](Cc1ccc(Cl)cc1)c1cccc(Br)c1` returned an IC50 of 67.4 nM.

As for `CC1CC(C)CN(c2cc(N[C@@H](C)[C@@H](Cc3ccc(Cl)cc3)c3cccc(Br)c3)ncn2)C1` (some centres not stated), the IC50 in experiment [1] stood at 283 nM.

With `CCCCNc1cc(N[C@@H](C)[C@@H](Cc2ccc(Cl)cc2)c2cccc(Br)c2)ncn1`, the figures for the IC50 in experiment [1] and in experiment [2] were 16.3 nM and 2960 nM, respectively.

Regarding `CCCCCCOc1cc(N[C@@H](C)[C@@H](Cc2ccc(Cl)cc2)c2cccc(Br)c2)ncn1`, in experiment [1], the IC50 was 135 nM.

Compound `CC[C@H](Nc1cc(NC2CCCC2)ncn1)[C@@H](Cc1ccc(Cl)cc1)c1cccc(Br)c1` registered an IC50 in experiment [1] of 63.2 nM.

The compound `CC[C@H](Nc1cc(NC2CCCCC2)ncn1)[C@@H](Cc1ccc(Cl)cc1)c1cccc(Br)c1` came in with an IC50 in experiment [1] of 569 nM.

As for `COc1cc(N[C@@H](C)[C@@H](Cc2ccc(Cl)cc2)c2cccc(Br)c2)ncn1`, the IC50 in experiment [1] stood at 136 nM.

Consider `CCCCCNc1cc(N[C@@H](C)[C@@H](Cc2ccc(Cl)cc2)c2cccc(Br)c2)nc(C(F)(F)F)n1`, for which, in experiment [1], the IC50 amounted to 59.3 nM.

In the case of `C[C@H](Nc1cc(NC2CCCCC2)nc(C(F)(F)F)n1)[C@@H](Cc1ccc(Cl)cc1)c1cccc(Br)c1`, the IC50 in experiment [1] is 22.4 nM.

For `CSc1nc(NC2CCCCC2)cc(N[C@@H](C)[C@@H](Cc2ccc(Cl)cc2)c2cccc(Br)c2)n1`, in experiment [1], the IC50 was 57.3 nM.

The compound `C[C@H](Nc1cc(N2CCCCC2)nc(C(F)(F)F)n1)[C@@H](Cc1ccc(Cl)cc1)c1cccc(Br)c1` showed an IC50 in experiment [1] of 196 nM.

As to `CCCCNc1cc(N[C@@H](C)[C@@H](Cc2ccc(Cl)cc2)c2cccc(Br)c2)nc(C)n1`, the IC50 in experiment [1] came to 82 nM.

Turning to `CC1CCN(c2cc(N[C@@H](C)[C@@H](Cc3ccc(Cl)cc3)c3cccc(Br)c3)ncn2)CC1`, in experiment [1], the IC50 came out at 76.5 nM.

Compound `C[C@H](Nc1cc(NCc2ccccn2)ncn1)[C@@H](Cc1ccc(Cl)cc1)c1cccc(Br)c1` showed an IC50 in experiment [1] of 264 nM.

Take `CCCCNc1cc(N[C@@H](C)[C@@H](Cc2ccc(Cl)cc2)c2cccc(Br)c2)nc(SC)n1`: in experiment [1], the IC50 amounted to 69.6 nM.

`Cc1nc(N[C@@H](C)[C@@H](Cc2ccc(Cl)cc2)c2cccc(Br)c2)cc(N2CCCCC2)n1` showed an IC50 in experiment [1] of 28.9 nM.

`CC(C)CCNc1cc(N[C@@H](C)[C@@H](Cc2ccc(Cl)cc2)c2cccc(Br)c2)ncn1` registered an IC50 in experiment [1] of 113 nM.

As to `CCCCc1cc(N[C@@H](C)[C@@H](Cc2ccc(Cl)cc2)c2cccc(Br)c2)ncn1`, in experiment [1], the IC50 amounted to 73.8 nM.

`C[C@H](Nc1cc(NCc2ccccc2)ncn1)[C@@H](Cc1ccc(Cl)cc1)c1cccc(Br)c1` returned an IC50 in experiment [1] of 195 nM.

In the case of `C[C@H](Nc1cc(OC2CCCCC2)ncn1)[C@@H](Cc1ccc(Cl)cc1)c1cccc(Br)c1`, in experiment [1], the IC50 turned out to be 95.3 nM.

As to `C[C@H](Nc1cc(N2CCCCCC2)ncn1)[C@@H](Cc1ccc(Cl)cc1)c1cccc(Br)c1`, the IC50 in experiment [1] turned out to be 94.4 nM.

`C[C@H](Nc1cc(N2CCC(C(F)(F)F)CC2)ncn1)[C@@H](Cc1ccc(Cl)cc1)c1cccc(Br)c1`: the IC50 in experiment [1] was 75 nM.

Compound `CSc1nc(N[C@@H](C)[C@@H](Cc2ccc(Cl)cc2)c2cccc(Br)c2)cc(N2CCCCC2)n1` displayed an IC50 in experiment [1] of 109 nM.

As to `Cc1nc(N[C@@H](C)[C@@H](Cc2ccc(Cl)cc2)c2cccc(Br)c2)cc(N(C)C)n1`, in experiment [1], the IC50 was 130 nM.

Turning to `CCCCCCNc1cc(N[C@@H](C)[C@@H](Cc2ccc(Cl)cc2)c2cccc(Br)c2)ncn1`, the IC50 in experiment [1] is 342 nM.

For the compound `Cc1nc(NCc2ccc(C(F)(F)F)cc2)cc(N[C@@H](C)[C@@H](Cc2ccc(Cl)cc2)c2cccc(Br)c2)n1`, in experiment [1], the IC50 stood at 160 nM.

For `CSc1nc(NC2CCCCCC2)cc(N[C@@H](C)[C@@H](Cc2ccc(Cl)cc2)c2cccc(Br)c2)n1`, in experiment [1], the IC50 was 33 nM.

With `CCC(CC)Nc1cc(N[C@@H](C)[C@@H](Cc2ccc(Cl)cc2)c2cccc(Br)c2)ncn1`, the IC50 in experiment [1] is 93.6 nM.

With `CCCCOc1cc(N[C@@H](C)[C@@H](Cc2ccc(Cl)cc2)c2cccc(Br)c2)ncn1`, in experiment [1], the IC50 is 76.6 nM.

`CC[C@H](Nc1cc(NC2CCCCCC2)ncn1)[C@@H](Cc1ccc(Cl)cc1)c1cccc(Br)c1`: the IC50 in experiment [1] amounted to 636 nM.

In experiment [1], `C[C@H](Nc1cc(N2CCCC2)ncn1)[C@@H](Cc1ccc(Cl)cc1)c1cccc(Br)c1` came in with an IC50 of 116 nM.

In experiment [1], `C[C@H](Nc1cc(N2CCOCC2)ncn1)[C@@H](Cc1ccc(Cl)cc1)c1cccc(Br)c1` registered an IC50 of 69.3 nM.

With `CCCNc1cc(N[C@@H](C)[C@@H](Cc2ccc(Cl)cc2)c2cccc(Br)c2)ncn1`, the IC50 in experiment [1] turned out to be 48.1 nM.

`Cc1nc(NC2CCCCC2)cc(N[C@@H](C)[C@@H](Cc2ccc(Cl)cc2)c2cccc(Br)c2)n1` returned an IC50 in experiment [1] of 22.1 nM.

In experiment [1], `C[C@H](Nc1cc(OCC2CCCCC2)ncn1)[C@@H](Cc1ccc(Cl)cc1)c1cccc(Br)c1` had an IC50 of 136 nM.

For the compound `Clc1ccc(C[C@H](CNc2cc(N3CCCCC3)ncn2)c2cccc(Br)c2)cc1`, the IC50 in experiment [1] worked out at 71.1 nM.

The compound `Clc1ccc(C[C@H](CNc2cc(NC3CCCCCC3)ncn2)c2cccc(Br)c2)cc1` returned an IC50 in experiment [1] of 1540 nM.

`CC[C@H](Nc1cc(N2CCCCC2)ncn1)[C@@H](Cc1ccc(Cl)cc1)c1cccc(Br)c1` had an IC50 in experiment [1] of 285 nM.
